# Source: PubChem BioAssay
# In the library only some 1.8% were active in any assay of this set; here they are far more common.
# M5 antag: antagonists of human muscarinic M5 receptor (CHRM5); hit rate 0.59% among 360,000; inhibition, % at 3 µM; CHO-hM5 cells, Fluo-8 calcium fluorescence, ACh EC80; P08912;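 active = inhibition above a per-plate cutoff, the mean of that plate's test compounds plus 3 SD, cut at about 27% in these data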;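 note: 0% = acetylcholine EC80 with DMSO and 100% = DMSO without agonist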
# Target sequence (P08912 whole entry, looked up): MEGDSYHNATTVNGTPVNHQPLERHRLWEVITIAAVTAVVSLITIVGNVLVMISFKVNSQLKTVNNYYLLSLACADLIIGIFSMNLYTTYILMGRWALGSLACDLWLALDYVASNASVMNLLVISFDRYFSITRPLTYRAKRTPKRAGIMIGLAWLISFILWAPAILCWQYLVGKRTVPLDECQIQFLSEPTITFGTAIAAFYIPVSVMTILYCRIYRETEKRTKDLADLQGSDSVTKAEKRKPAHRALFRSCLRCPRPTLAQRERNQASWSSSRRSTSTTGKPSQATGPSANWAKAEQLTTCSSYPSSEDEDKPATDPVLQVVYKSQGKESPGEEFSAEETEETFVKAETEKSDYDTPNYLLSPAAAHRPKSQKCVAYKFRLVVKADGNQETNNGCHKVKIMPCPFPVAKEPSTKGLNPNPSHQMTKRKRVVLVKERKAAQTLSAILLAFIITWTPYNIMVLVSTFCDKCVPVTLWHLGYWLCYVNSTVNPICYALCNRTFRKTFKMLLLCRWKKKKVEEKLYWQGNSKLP
# CHRM5 PAM: CHRM5 positive allosteric modulation; hit rate 0.3% among 360,000; CHO-K1 hM5, Fluo-8 calcium, ACh EC20 PAM; 0% = ACh EC20, 100% = ACh EC100; activation, % at 3 µM;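 active = activation above the run cutoff, the mean activation of all test compounds plus 3 SD, cut at about 18% in these data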
#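 Probe or stimulus: acetylcholine, EC20 level; Assay system: human M5 receptor in CHO-K1 cells; Schedule: compound preincubation 140 s before EC20 acetylcholine addition; Technique: intracellular calcium via Fluo-8 fluorescence; Dosing: single-point, 3 µM nominal; Read-out basis: percent activation from peak-over-basal fluorescence ratio, scaled EC20-to-EC100 acetylcholine; Repeats: one well per compound, no replicates.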
# M4 antag: antagonists of human muscarinic M4 receptor (CHRM4); P08173; CHO-hM4 cells, ACh EC80, Fluo-8 calcium fluorescence; inhibition, % at 3 µM; hit rate 0.73% among 360,000; AID 624125;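 active = inhibition above its plate's cutoff, the mean inhibition of sample wells plus 3 SD, cut at about 27% in these data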;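 note: 0% = acetylcholine EC80 with DMSO and 100% = DMSO without agonist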
# CHRM4 PAM: potentiates acetylcholine response at human M4 receptor; P08173; CHO-K1 hM4/Gqi5, Fluo-8 calcium fluorescence, ACh EC20; 0% = ACh EC20, 100% = maximal ACh; activation, % at 3 µM; hit rate 0.4% among 360,000;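 active = activation above its plate's cutoff, the mean activation of sample wells plus 3 SD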
# CHRM5 agonist: agonists of human muscarinic M5 receptor (CHRM5); P08912; CHO-K1 hM5 cells, Fluo-8 calcium fluorescence; 0% DMSO wells, 100% maximal acetylcholine response; hit rate 0.19% among 360,000; activation, % at 3 µM;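 active = activation above the run's mean over test compounds plus 3 SD, cut at about 23% in these data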;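 note: signal is peak over basal fluorescence ratio across the kinetic read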
# CHRM4 agonist: agonists of human muscarinic M4 receptor (CHRM4). activation, % at 3 µM. CHO-K1 hM4/Gqi5, Fluo-8 calcium fluorescence; vehicle 0%, full acetylcholine response 100%. hit rate 0.14% among 360,000. AID 624127;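 active = activation above the run mean over all test wells plus 3 SD, cut at about 32% in these data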;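 note: peak over basal fluorescence ratio per well then scaled between controls; 0% = DMSO wells and 100% = acetylcholine at EC100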
# An asterisk follows results filed as active.
SMILES,M5 antag,CHRM5 PAM,M4 antag,CHRM4 PAM,CHRM5 agonist,CHRM4 agonist
O=C(NC1CCS(=O)(=O)C1)c1ccc(N2CCCCC2)c([N+](=O)[O-])c1 (stereo not given),3,-3,0,0,-5,2
CCOc1ccc(N(CC(=O)NCc2ccc(OC)cc2)S(C)(=O)=O)cc1,2,0,3,-1,0,1
O=C(c1ccccc1)C1N=NCC1c1ccc(Cl)cc1 (stereo not given),33*,-20,-3,3,27*,1
CC1(C)CC(C(CCN(Cc2ccccc2)C(=O)c2ccco2)c2ccc(F)cc2)CCO1 (stereo not given),17,-19,27*,-18,-3,8
CC1(C(=O)Nc2ccc3c(c2)OCCO3)CCN1C(=O)Cc1ccc(-c2ccccc2)cc1 (stereo not given),30*,-14,15,-4,6,10
O=C1Nc2cccc3c2N(CCC3)C2=C1CCC2,-2,0,-12,2,1,2
Cc1ccc(S(=O)(=O)Nc2ccc3c(c2)C(=O)N([C@@H](C)CO)C[C@@H](C)[C@@H](CN(C)S(=O)(=O)c2ccccc2)OCCCC[C@H](C)O3)cc1,1,2,3,-5,-1,0
C[C@@H]1CN([C@H](C)CO)C(=O)CCCn2nncc2CO[C@H]1CN(C)Cc1ccccc1C(=O)O,7,-4,-7,5,2,0
CCC(C)NC(=O)C1c2ccccc2C(=O)N1Cc1ccccc1OC (stereo not given),-12,30*,-8,11,3,0
Cc1ccc(C(C)C)c(OCC(=O)NC(=S)Nc2ccccc2N2CCOCC2)c1,19,0,8,2,-3,1
Cc1occc1C(=O)N=Nc1c(O)n(C)c2ccccc12,-8,2,13,29*,-2,2
C=C(c1ccc2nc(NC(=O)OC)[nH]c2c1)c1cccs1,0,-2,-8,3,0,4
CSc1ncccc1C(=O)NNC(=O)c1ccc(NS(=O)(=O)c2cccs2)cc1,-5,2,-7,20,3,2
CC1CN(C(=O)c2cc(-c3ccncc3)nc3ccccc23)CC(C)O1 (stereo not given),-3,-4,-14,23*,-4,2
Cc1ccc(Nc2ncnc(N)n2)cc1,12,-4,-7,-4,-1,0
O=C(Cn1ncc2c([nH]c3ccccc32)c1=O)NCCc1ccc(Cl)cc1,8,-5,4,-3,-1,1
Cc1ccc(S(=O)(=O)NCCSc2nnnn2-c2ccc(C(N)=O)cc2)cc1,4,-11,-12,-1,0,2
COc1cc(-c2nc3ccccn3c2NCC2CCCO2)ccc1O (stereo not given),13,-20,14,-19,6,16
Cc1ccc(CSC(Nc2ccc(F)cc2)=C(C#N)C#N)cc1,31*,-17,24,-9,6,8
COc1ccc(/C=C2/C(=O)ON=C2c2ccccc2)cc1OC,-11,23*,-11,8,0,1
CCc1ccc2c(CSc3nnnn3C)cc(=O)oc2c1,2,1,0,-3,-1,0
CC(C)C[C@@H]1O[C@H](CCc2ccccc2)CC2=C1C(=O)OC(C)(C)O2,-15,-8,-7,-1,-1,-3
Cc1cc(F)ccc1C(O)c1ncc(-c2ccccc2Cl)[nH]1 (stereo not given),5,-2,-4,1,1,3
CCN1CCN(CCn2c(=S)[nH]c3cc4c(cc3c2=O)OCO4)CC1,29*,-19,6,-8,-6,0
O=C(NCCCn1ccnc1)/C(=C/c1ccco1)NC(=O)c1ccco1,3,-1,3,-3,-3,0
SMILES,M5 antag,CHRM5 PAM,M4 antag,CHRM4 PAM,CHRM5 agonist,CHRM4 agonist
Nc1nc(N)c(Br)c(Nc2ccc(Cl)c(Cl)c2)n1,0,29*,-20,23,25*,4
Cc1cc(NC(=O)CSc2nc(-c3ccccc3)c(C#N)c(=O)[nH]2)no1,-8,9,-4,21*,-2,-2
Cc1cc(/C=C2\C(=N)N3N=C(S(C)(=O)=O)SC3=NC2=O)c(C)n1Cc1ccccc1,6,2,0,2,0,1
O=S(=O)(c1ccc(Cl)cc1)N1CCCC1c1nc2ccccc2s1 (stereo not given),4,-4,-2,2,-5,1
c1ccc(-c2nc3ccccn3c2NCc2ccc3c(c2)OCO3)cc1,11,-21,-12,-11,1,12
CCOC(=O)N1CCN(C(=O)c2ccc(NC(=O)c3ccc(C)cc3)cc2)CC1,-23,5,-11,31*,-1,0
C/C(CC(=O)Nc1cccnc1)=N\NC(=O)c1ccc([N+](=O)[O-])c(Cl)c1,-11,1,-10,6,-1,0
CCc1ccc(NC(=O)Cn2cc([N+](=O)[O-])nc2C)cc1,-3,21*,1,1,4,2
CCOc1ccc(NC(=NCc2ccc3c(c2)OCO3)SC2CC(=O)N(c3ccc(OCC)cc3)C2=O)cc1 (stereo not given),-10,19*,0,8,-4,0
CC(=O)Nc1ccc(/C(C)=N/Nc2nc(N3CCOCC3)nc(N3CCOCC3)n2)cc1,12,-9,6,-2,-1,1
CC[N+](CC)(CC#Cc1ccccc1)CC#Cc1ccccc1,31*,-31,23,-48,-22,0
CCOC(=O)c1ccc(N2C(=O)CC(Nc3ccc(O)cc3)C2=O)cc1 (stereo not given),-2,-1,-10,-4,3,0
c1ccc2c(c1)c1c(c3ccccc32)CN2CCCC2C1 (stereo not given),10,-1,-12,0,-3,1
Cc1cccc(N2CCN(C(=O)c3c(-c4ccccc4Cl)noc3C)CC2)c1C,5,8,2,-3,-4,1
Cn1c(=O)c2c(nc(SCC(=O)NC3CCCC3)n2C)n(C)c1=O,6,-1,6,-4,-2,0
Cc1ccc(-c2cc(C(=O)Nc3cc(C)ccc3O)no2)cc1,11,-1,-3,8,0,1
